Experimental findings from ChEMBL document CHEMBL4145466, “Design, synthesis, and biological evaluation of novel combretastatin A-4 thio derivatives as microtubule targeting agents” (Eur J Med Chem, 2018) are described below.

Activity calls are given as the source filed them. The rule behind the calls is not given here.

Data set [1] deals with SK-OV-3. The data set can be described thus: Induction of apoptosis in human SKOV3 cells assessed as increase in histone-associated DNA fragments in mononucleosomes after 24 hrs by ELISA. The format is functional, cell-based. A digest of the protocol:
(§1)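 Cells (2 × 10^4) were incubated for 24 h at 0.1, 0.5 or 1 µM, lysed and centrifuged. Supernatants went onto a streptavidin plate with anti-histone-biotin and anti-DNA-peroxidase for 2 h, followed by ABTS for 30 min and a reading at 405 nm. Nucleosome content was expressed as an enrichment factor, as mean ± SD of three experiments.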

The subject of data set [2] is HeLa. The data set can be described thus: Induction of apoptosis in human HeLa cells assessed as increase in histone-associated DNA fragments in oligonucleosomes after 24 hrs by ELISA. In kind it is functional, cell-based. A digest of the protocol:
as §1

In data set [3] the target is T1, Tubulin (Homo sapiens) (UniProt P68371+Q9H4B7+P0DPH7+P68366+Q13509+Q71U36+P04350+Q3ZCM7+P07437+P68363+Q9BQE3+Q6PEY2+Q13885+Q9BVA1+Q9BUF5). The data set can be described thus: Inhibition of tubulin polymerization in human SKOV3 cells assessed as chromatin condensation at 1 uM after 24 hrs by Hoechst 33258 staining-based fluorescence microscopic analysis. The format is cell-based. Summed up: (§2)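 Cells seeded at 12.5 × 10^4 per well and exposed to 1 µM compound for 24 h. Nuclei were stained with Hoechst 33258 (10 µg/mL, 30 min, 37 °C), then fixed in 4% formaldehyde/PBS (15 min, RT). Cells were permeabilized with 1% Triton X-100, blocked with 2% BSA/PBS for 1 h, and incubated with anti-α-tubulin-FITC (1:50) overnight at 4 °C. Imaged by fluorescence microscopy.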

The test system of data set [4] is SK-OV-3. The data set can be described thus: Cell cycle arrest in human SKOV3 cells assessed as accumulation of cells at G2/M phase after 24 hrs by propidium iodide staining-based FACS analysis. In kind it is functional. Summed up:
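Cells were seeded at 5 × 10^5 per well in DMEM with 10% FBS and left overnight, then exposed to 0.1, 0.5 or 1 µM for 24 h. DMSO served as the negative control and 50 nM camptothecin as the positive control. Cells were trypsinized, fixed in 70% ethanol for 30 min at 4 °C, stained with 50 µg/mL PI plus 100 µg/mL RNase A for 30 min in the dark, and analysed by flow cytometry. Results are mean ± SD of three experiments, compared by ANOVA with Dunnett's test.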

In data set [5] the target is T1, Tubulin (Homo sapiens). The data set can be described thus: Inhibition of tubulin polymerization in human MCF7 cells assessed as chromatin condensation at 1 uM after 24 hrs by Hoechst 33258 staining-based fluorescence microscopic analysis. The format is cell-based. Summed up: as §2
A further data set has as its system A-431. The data set can be described thus: Induction of apoptosis in human A431 cells assessed as increase in histone-associated DNA fragments in oligonucleosomes after 24 hrs by ELISA. The format is functional, cell-based. A digest of the protocol: as §1
Data set [6] deals with T1, Tubulin (Homo sapiens). The data set can be described thus: Inhibition of tubulin polymerization in human MDA-MB-231 cells assessed as chromatin condensation at 1 uM after 24 hrs by Hoechst 33258 staining-based fluorescence microscopic analysis. In kind it is cell-based. Summed up:
as §2

Another data set relates to Tubulin. The data set can be described thus: Inhibition of tubulin polymerization in human HaCaT cells assessed as chromatin condensation at 1 uM after 24 hrs by Hoechst 33258 staining-based fluorescence microscopic analysis. In kind it is cell-based. Summed up: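 Cells were seeded at 12.5 × 10^4 per well and treated at 1 µM for 24 h. They were stained with Hoechst 33258 (10 µg/mL, 30 min, 37 °C), fixed in 4% formaldehyde, permeabilized with 1% Triton X-100 and blocked in 2% BSA. Anti-α-tubulin-FITC (1:50) was applied overnight at 4 °C, and cells were imaged by fluorescence microscopy.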

The test system of data set [7] is MDA-MB-231. The data set can be described thus: Induction of apoptosis in human MDA-MB-231 cells assessed as increase in histone-associated DNA fragments in mononucleosomes after 24 hrs by ELISA. In kind it is functional, cell-based. Summed up:
as §1

In data set [8] the test system is MDA-MB-231. The data set can be described thus: Induction of apoptosis in human MDA-MB-231 cells assessed as increase in histone-associated DNA fragments in oligonucleosomes after 24 hrs by ELISA. The format is functional, cell-based. A digest of the protocol:
as §1

Data set [9] concerns HaCaT. The data set can be described thus: Induction of apoptosis in human HaCaT cells assessed as increase in histone-associated DNA fragments in mononucleosomes after 24 hrs by ELISA. In kind it is cell-based. A digest of the protocol:
as §1

Data set [10] has as its target T1, Tubulin (Homo sapiens). The data set can be described thus: Inhibition of tubulin polymerization in human HeLa cells assessed as chromatin condensation at 1 uM after 24 hrs by Hoechst 33258 staining-based fluorescence microscopic analysis. In kind it is cell-based. A digest of the protocol:
as §2

For data set [11], the system named is HaCaT. The data set can be described thus: Induction of apoptosis in human HaCaT cells assessed as increase in histone-associated DNA fragments in oligonucleosomes at 0.1 uM after 24 hrs by ELISA. The format is cell-based. A digest of the protocol: (§3)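 HaCaT cells (2 × 10^4), grown in DMEM with 10% FBS, penicillin/streptomycin and 2 mM L-glutamine, exposed to compound (DMSO stock) for 24 h. Cells lysed, supernatant taken after centrifugation and incubated 2 h on a streptavidin-coated plate with anti-histone-biotin and anti-DNA-peroxidase. ABTS added for 30 min, A405 read. Output is enrichment factor vs control, mean ± SD of three independent experiments.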

Data set [12] deals with MDA-MB-231. The data set can be described thus: Induction of apoptosis in human MDA-MB-231 cells assessed as increase in histone-associated DNA fragments in mononucleosomes at 0.1 uM after 24 hrs by ELISA. The format is functional, cell-based. A digest of the protocol: as §1
Data set [13] has as its system HaCaT. The data set can be described thus: Induction of apoptosis in human HaCaT cells assessed as increase in histone-associated DNA fragments in mononucleosomes at 0.1 uM after 24 hrs by ELISA. In kind it is cell-based. A digest of the protocol:
as §3

A further data set deals with MCF7. The data set can be described thus: Induction of apoptosis in human MCF7 cells assessed as increase in histone-associated DNA fragments in oligonucleosomes at 0.1 uM after 24 hrs by ELISA. The format is functional, cell-based. A digest of the protocol: as §1
Data set [14] relates to HeLa. The data set can be described thus: Induction of apoptosis in human HeLa cells assessed as increase in histone-associated DNA fragments in mononucleosomes at 0.1 uM after 24 hrs by ELISA. The format is functional, cell-based. Summed up: as §1
Data set [15] concerns MDA-MB-231. The data set can be described thus: Induction of apoptosis in human MDA-MB-231 cells assessed as increase in histone-associated DNA fragments in oligonucleosomes at 0.1 uM after 24 hrs by ELISA. The format is functional, cell-based. Summed up:
as §1

For the compound `COc1ccc(-c2ocnc2-c2cc(Br)c(OC)c(OC)c2)cc1SC`, the Activity entry with SK-OV-3 [1], in the data set on HeLa [2], in the data set on SK-OV-3 [4], in the data set on A-431, with MDA-MB-231 [7] and in the data set with MDA-MB-231 [8] was “Dose-dependent effect” throughout. Also, in the data set on HaCaT [9], the Activity result is listed as “Dose-dependent effect”. In addition, the inhibition result at Tubulin (Homo sapiens) [3], on Tubulin (Homo sapiens) [5], at Tubulin (Homo sapiens) [6] and at Tubulin (Homo sapiens) [10] was “Active” each time. In addition, the “inhibition (INH)” value in the data set on Tubulin is “Active”.
`COc1ccc(-c2ocnc2-c2cc(OC)c(SC)c(OC)c2)cc1O`: the Activity entry in the data set with HaCaT [11] and with HaCaT [13] was “Toxic” throughout. For the same compound, the outcome with MDA-MB-231 [12], in the data set with MCF7, in the data set on HeLa [14] and in the data set with MDA-MB-231 [15] was Active.
